The text below walks through data of ChEMBL document CHEMBL1795208 (J Med Chem, 2011).

Type in all cases: functional, cell-based
Assay [1] can be described thus: Antiproliferative activity against human JMAR cells after 72 hrs by MTS/PMS assay. The procedure, abridged:
(§1)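 Cells kept in Advanced DMEM/F12 (1:1) with non-essential amino acids, 2 mM L-glutamine, penicillin, streptomycin and 10% FBS at 37 °C, 5% CO2. Seeded at 2000/well, attached overnight. Compound added in DMSO across a concentration range (1% DMSO final) for 72 h. Viable cells read by MTS/PMS and normalized to 1% DMSO controls (100%). IC50 taken from separate triplicate experiments.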

A short description of assay [2]: Antiproliferative activity against human MDA1986 cells after 72 hrs by MTS/PMS assay. The following applies: MDA1986, 72 h. The procedure, abridged:
as §1

Assay [3] concerns MCF7. Kind of assay: Antiproliferative activity against human MCF7 cells expressing estrogen receptor after 72 hrs by MTS/PMS assay. The following applies: MCF7, 72 h. In outline:
as §1

Assay [4] is described as follows: Antiproliferative activity against human androgen-dependent LNCaP-LN3 cells after 72 hrs by MTS/PMS assay. The following applies: LNCaP-LN3, 72 h. The procedure, abridged: as §1
In assay [5] the test system is SK-BR-3. Kind of assay: Antiproliferative activity against human SKBR3 cells expressing HER2 after 72 hrs by MTS/PMS assay. The following applies: SK-BR-3, 72 h. The procedure, abridged: as §1
Assay [6] concerns SK-MEL-28. In words: Antiproliferative activity against human SK-MEL-28 cells after 72 hrs by MTS/PMS assay. The following applies: SK-MEL-28, 72 h. The procedure, abridged:
as §1

The subject of assay [7] is B16-F10. In words: Antiproliferative activity against mouse B16F10 cells after 72 hrs by MTS/PMS assay. The following applies: B16-F10, 72 h. The procedure, abridged: as §1
Assay [8] in a line: Antiproliferative activity against human androgen-independent PC3MM2 cells after 72 hrs by MTS/PMS assay. The settings on record: PC3MM2, 72 h. The procedure, abridged:
as §1

In general, IC50 refers to the concentration that gives 50% inhibition. Higher therefore signals lower potency. Regarding `COc1cccc(-c2cc(C(=O)Nc3cc4ccc(O[C@@H]5OCC[C@@H](O)[C@H]5O)c(C)c4oc3=O)ccc2OC)c1`, the IC50 in assay [1] stood at 2.79 µM; in assay [2], 13.4 µM; in assay [3] it was 2.56 µM; in assay [4] it was 3.59 µM; in assay [5], 6.23 µM; in assay [6], 14.9 µM. In addition, the IC50 in assay [7] turned out to be 37.5 µM.
On to `COc1cccc(-c2cc(C(=O)Nc3cc4ccc(OC5C=CCC(C)C5)c(C)c4oc3=O)ccc2OC)c1` (stereo unspecified), for which the half-maximal inhibitory concentration (IC50) was 24.9 µM in assay [1], 21.8 µM in assay [2], 20.6 µM in assay [6] and more than 50 µM in assay [7].
Turning to `COc1cc2cc(NC(=O)c3cc4ccccc4[nH]3)c(=O)oc2c(C)c1OCCCN(C)C`, the concentration for half-maximal inhibition (IC50) was found to be 2.65 µM in assay [1]; 1.81 µM in assay [2]; 0.56 µM in assay [3]; 0.57 µM in assay [5]; 1.35 µM in assay [6]; 2.03 µM in assay [7]. The same compound registered an IC50 in assay [8] of 2.58 µM.
Turning to `COc1cccc(-c2cc(C(=O)Nc3cc4cc(OC)c(OC5C=CCN(C(C)=O)C5)c(C)c4oc3=O)ccc2OC)c1` (stereo unspecified), the IC50 in assay [1] came out at 35.1 µM; in assay [2], 25.1 µM; in assay [6] it was 27.6 µM; in assay [7] it was 21.4 µM.
As for `COc1cccc(-c2cc(C(=O)Nc3cc4ccc(O[C@@H]5OC[C@@H](O)[C@H]5O)c(C)c4oc3=O)ccc2OC)c1`, the IC50 is 12.6 µM in assay [1]; 1.94 µM in assay [2]; 37.2 µM in assay [3]; 3.65 µM in assay [4]; 12.5 µM in assay [5]; 5.74 µM in assay [6]. Moreover, 4.55 µM corresponded to half-maximal inhibition in assay [7] (IC50).
As for `COc1cccc(-c2cc(C(=O)Nc3cc4ccc(OC5C=CCCC5)c(C)c4oc3=O)ccc2OC)c1` (stereo unspecified), the IC50 was 7.5 µM in assay [1], 22.4 µM in assay [2], 18.6 µM in assay [6] and more than 50 µM in assay [7].
For `COc1cccc(-c2cc(C(=O)Nc3cc4cc(OC)c(OC5CCCN(C(C)=O)C5)c(C)c4oc3=O)ccc2OC)c1` (stereo unspecified) the same measures were 32.8 µM, 36.4 µM, 29.4 µM and 23.9 µM.
Regarding `COc1cccc(-c2cc(C(=O)Nc3cc4ccc(O[C@@H]5OCC[C@H]5O)c(C)c4oc3=O)ccc2OC)c1`, the IC50 in assay [1] was 14.9 µM; in assay [2], 21.4 µM; in assay [3], more than 100 µM; in assay [5], more than 100 µM; in assay [6], 18.4 µM; in assay [7], 42.7 µM.
Turning to `COc1cccc(-c2cc(C(=O)Nc3cc4ccc(O[C@H]5OCCC[C@H]5O)c(C)c4oc3=O)ccc2OC)c1`, the IC50 in assay [1] was 3.6 µM; in assay [2], 18.8 µM; in assay [3], more than 100 µM; in assay [4], 7.34 µM; in assay [5], more than 100 µM; in assay [6] it was 19.6 µM. In assay [7], this compound registered an IC50 of 10.4 µM.
In the case of `COc1cccc(-c2cc(C(=O)Nc3cc4ccc(OC5C=CCC(C)(C)C5)c(C)c4oc3=O)ccc2OC)c1` (stereo unspecified), the IC50 in assay [1] was 6.7 µM; in assay [2], 24.4 µM; in assay [6], 23.8 µM; in assay [7] it was more than 50 µM.
Take `COc1cccc(-c2cc(C(=O)Nc3cc4ccc(OCCCN(C)C)c(OC)c4oc3=O)ccc2OC)c1`: the IC50 in assay [3] worked out at 1.53 µM; in assay [4], 8.03 µM; in assay [5], 0.91 µM; in assay [8], 4.08 µM.
For `COc1cccc(-c2cc(C(=O)Nc3cc4ccc(OC5C=CCN(C(C)=O)C5)c(C)c4oc3=O)ccc2OC)c1` (stereo unspecified) the same measures were more than 50 µM, 0.9 µM, more than 50 µM and 3.73 µM.
On the same counts, the results for `COc1c(OC2CCN(C)CC2)ccc2cc(NC(=O)c3cc4ccccc4[nH]3)c(=O)oc12` are 1.86 µM, 12.6 µM, 2.58 µM and 7.93 µM.
